Compound activity: PubChem BioAssay, several laboratories
In the library only some 1.1% were active in any assay of this set; here they are far more common.
ERAP1 inh: ERAP1 (human) enzyme inhibition | recombinant ERAP1, Leu-AMC fluorescence, 60 min | Q9NZ08 | 340,000 compounds, 0.15% hits | inhibition, % at 10.7 µM;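 active = mean replicate inhibition of at least 30%, or all replicates individually reaching that 30% level; inactive = mean below 30% and not every replicate reaching it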;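 also: 0% = neutral control wells and 100% = L-leucinethiol positive control wells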
Target sequence (Q9NZ08 whole entry, looked up): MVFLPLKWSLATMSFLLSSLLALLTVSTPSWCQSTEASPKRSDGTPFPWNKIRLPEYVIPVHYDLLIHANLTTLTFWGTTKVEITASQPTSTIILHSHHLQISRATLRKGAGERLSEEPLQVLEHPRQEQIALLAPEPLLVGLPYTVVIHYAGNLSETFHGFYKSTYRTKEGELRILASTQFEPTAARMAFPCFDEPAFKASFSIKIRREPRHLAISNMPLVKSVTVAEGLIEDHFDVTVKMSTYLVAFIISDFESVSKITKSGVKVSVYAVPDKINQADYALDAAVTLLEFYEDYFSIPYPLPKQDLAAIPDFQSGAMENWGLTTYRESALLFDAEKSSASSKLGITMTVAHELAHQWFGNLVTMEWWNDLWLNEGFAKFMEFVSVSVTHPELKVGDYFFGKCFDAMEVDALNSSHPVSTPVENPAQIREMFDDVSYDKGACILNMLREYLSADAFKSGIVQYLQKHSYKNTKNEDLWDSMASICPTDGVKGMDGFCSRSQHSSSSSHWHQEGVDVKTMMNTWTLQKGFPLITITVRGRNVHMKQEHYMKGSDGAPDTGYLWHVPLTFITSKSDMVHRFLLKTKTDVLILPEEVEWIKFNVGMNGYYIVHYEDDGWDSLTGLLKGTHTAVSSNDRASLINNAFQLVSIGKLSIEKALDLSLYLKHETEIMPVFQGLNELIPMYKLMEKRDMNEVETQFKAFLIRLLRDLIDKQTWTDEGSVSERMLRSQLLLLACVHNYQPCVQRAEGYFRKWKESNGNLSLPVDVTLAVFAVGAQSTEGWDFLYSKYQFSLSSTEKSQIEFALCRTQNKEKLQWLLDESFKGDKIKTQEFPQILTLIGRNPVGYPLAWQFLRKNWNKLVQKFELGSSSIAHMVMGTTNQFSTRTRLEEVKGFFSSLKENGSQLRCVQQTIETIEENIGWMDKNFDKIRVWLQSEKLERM
CAL PDZ FP-1: CAL PDZ (human) peptide binding inhibition; Q9HD26; purified CAL PDZ, TMR-peptide fluorescence polarization, 1 h; inhibition, % at 24.9 µM; 300,000 compounds, 0.92% hits;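 active = mean inhibition of at least 30% with at least half of replicates also reaching 30%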;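 also: 0% = DMSO neutral control and 100% = excess unlabeled competitor peptide PRC23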
PDI inh: inhibitors of human protein disulfide isomerase; AID 588391; inhibition, % at 10 µM; P07237; 350,000 compounds, 0.052% hits; PDI insulin aggregation turbidity, A650, 90 min;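 active = mean inhibition across replicates of 30% or more, whatever share of single replicates reach that level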
Rin1 Abl inh: inhibitors of human Rin1-Abl protein interaction; P00519+Q13671; TR-FRET Rin1/Abl binding, biochemical; inhibition, % at 7.35 µM; 360,000 compounds, 0.4% hits; AID 588664; in the data active = inhibition above about 5%, passing the limit was not always enough
CAL PDZ FP-2: blocks peptide binding to human CAL PDZ domain. Q9HD26. purified CAL PDZ, TMR-peptide fluorescence polarization, 1 h. inhibition, % at 20 µM. 330,000 compounds, 0.02% hits. AID 504414;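 active = highest replicate inhibition of at least 40%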;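 also: plate controls were DMSO neutral control wells for no effect and unlabeled competitor peptide control wells for full effect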
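Control set: unlabelled peptide and DMSO controls / Material: purified CerCALP PDZ construct / Timing: 1 h incubation at room temperature before polarization reading / Doses: 20 µM, one dose / Detection: fluorescence polarization (mP)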
ERp5 block: inhibitors of human ERp5; Q15084; ERp5 insulin aggregation, absorbance 650 nm, 90 min; inhibition, % at 9.99 µM; 350,000 compounds, 0.05% hits; AID 651711;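 active = mean replicate inhibition above about 25%, with every replicate also reaching it, limit read from the data, passing the limit was not always enough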
Rin1-Abl confirm: confirmation of inhibitors of human Rin1-Abl interaction | shares compounds with Rin1 Abl inh | TR-FRET Rin1-Abl binding, purified proteins | inhibition, % at 7.35 µM | 1,300 compounds, 49% hits
GFP quench: counter-screen for Rin1-Abl inhibitors: GFP fluorescence quenchers; inhibitors/quenchers counterscreen; AID 602125; inhibition, % at 6.75 µM; shares compounds with Rin1 Abl inh; 1,300 compounds, 8.5% hits;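 also: ABL1-eGFP fusion protein alone without its partner RIN1-SBP; 0% = protein with vehicle and 100% = wells lacking protein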
GFP quench DR: counter-screen for Rin1-Abl inhibitors: GFP quenchers, dose response; shares compounds with Rin1 Abl inh; 230 tested, under 10 active; GFP fluorescence interference/quenching counterscreen; IC50, µM; AID 602182; call rule not given here;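 also: ABL1-eGFP fusion protein alone without its RIN1 binding partner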
* hit, by the source's call; . = not tested or not shown. Rule as the data show it, unless noted: active = inhibition above about 6.5%; inactive = the rest.

SMILES	ERAP1 inh	CAL PDZ FP-1	PDI inh	Rin1 Abl inh	CAL PDZ FP-2	ERp5 block	Rin1-Abl confirm	GFP quench	others
COc1ccccc1NC(=O)Cc1cccs1	.	2	5	-1	-1	.	.	.
Oc1ccc(-c2cn3c(n2)SCC3)cc1O	.	-3	14	26*	-1	.	20*	15*
O=C(Nc1ccccc1Oc1ccsc1C(=O)O)c1ccccc1F	-3	-1	9	-2	-1	-2	.	.
CCCC#Cc1cnc2c(c1)C(=O)N([C@H](C)CO)C[C@H](C)[C@@H](CN(C)Cc1ccc(F)cc1)O2	-1	.	.	.	.	0	.	.
CCOc1ccc(CCN2C(=O)C(=O)N([C@@H](CC(C)C)CN3CCC[C@H]3CN3C(=O)C(=O)NC[C@@H]3Cc3ccccc3)C[C@@H]2Cc2ccc(O)cc2)cc1	.	.	.	.	.	-4	.	.
CC(C)(C)n1ncc2c(=O)n(Cc3cccc(Cl)c3)cnc21	-2	3	-7	7.6*	-2	-1	-1	-1
CCN(CC)Cc1cc(O)c(CN(CC)CC)cc1O	3	-2	4	11*	-3	1	1	5
CCC(=O)N(C)C[C@H]1Oc2cc(/C=C/c3ccccc3)ccc2S(=O)(=O)N([C@@H](C)CO)C[C@H]1C	2	.	.	.	.	-11	.	.
Cc1ccc(-c2nnc(SCc3nc(N)nc(Nc4ccccc4C)n3)n2N)cc1	.	-2	16	18*	-2	.	0	-1
C[C@@H]1CN([C@@H](C)CO)C(=O)c2cc(NC(=O)CCC(F)(F)F)ccc2O[C@H]1CN(C)Cc1ccc(C(F)(F)F)cc1	0	.	.	.	.	1	.	.
COc1ccc(OC)c(/C=N/NC(=O)c2cccc3ccccc23)c1	.	-6	5	6.9*	-8	-6	-3	0
O=C(O)c1cccc(Cn2c(Cl)c(/C=N/NC(=O)c3ccccc3O)sc2=O)c1	5	7	-2	5.2*	-1	-2	-4	3
CCOC(=O)C1=C(C)N(C)C(=O)NC1c1cc2c(cc1[N+](=O)[O-])OCO2 (centres undefined)	3	9	-8	8.7*	0	2	7.4*	1
O=C(COc1ccc(F)cc1)Nc1nc2c(s1)CCCC2	-6	-2	-5	0	-1	5	.	.
CC(C)NC(=O)N(C)C[C@@H]1Oc2ccc(NC(=O)Nc3cccc4ccccc34)cc2CC(=O)N([C@H](C)CO)C[C@H]1C	4	.	.	.	.	0	.	.
CCCCOc1ccc(C(=O)N=c2sccn2C)cc1OC	3	-6	-8	20*	-1	-1	12*	1
COc1ccc(C2c3[nH]c4ccccc4c3C[C@H]3C(=O)N(C4CCN(Cc5ccccc5)CC4)CC(=O)N23)cc1OC (some centres undefined)	-5	-5	7	10*	0	2	8.2*	0
CCC(=O)Nc1ccc2c(c1)OC[C@H](C)NC[C@@H](C)[C@@H](OC)CN(C)C2=O	2	.	.	.	.	6	.	.
O=C(O)c1cccc(Cn2c(Cl)c(/C=N/NC(=O)c3ccccc3Cl)sc2=O)c1	.	-2	1	0	-6	.	.	.
CN(CC(=O)Nc1ccccn1)S(=O)(=O)c1ccc(Cl)cc1	.	-3	15	36*	1	.	-3	-2
